According to ChEMBL document CHEMBL1140329, “Control of protein-protein interactions: structure-based discovery of low molecular weight inhibitors of the interactions between Pin1 WW domain and phosphopeptides” (J Med Chem, 2005):
Where a SMILES comes first, the peptide text is derived from it. [ ]: non-standard residue; d: D form. The star is where a group is joined. pT = C[C@@H](OP(=O)(O)O)[C@H](N)C(=O)O; Fmoc = O=C(OCC1c2ccccc2-c2ccccc21)*; Hydrocinnamoyl = O=C(CCc1ccccc1)*; ΔPro = O=C(O)[C@@H]1C=CCN1; Thz = O=C(O)[C@@H]1CSCN1; PhAc = O=C(Cc1ccccc1)*

Target: Peptidyl-prolyl cis-trans isomerase NIMA-interacting 1 (Homo sapiens, UniProt Q13526)
Experiment: Dissociation constant for human peptidyl-prolyl cis-trans isomerase NIMA-interacting 1
In short: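 15N-labeled Pin1 WW domain (His6-tagged, expressed in E. coli BL21(DE3)) in 25 mM deuterated Tris-HCl pH 6.8, 50 mM NaCl, 5 mM DTT, 2.5 mM EDTA, 10% D2O; 600 MHz 1H-15N HSQC at 293 K. 50 μM protein titrated with ligand 0.025–1 mM final; chemical shift perturbations fitted to a single-site equation for KD.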

Chain of Peptidyl-prolyl cis-trans isomerase NIMA-interacting 1 (Q13526 whole entry): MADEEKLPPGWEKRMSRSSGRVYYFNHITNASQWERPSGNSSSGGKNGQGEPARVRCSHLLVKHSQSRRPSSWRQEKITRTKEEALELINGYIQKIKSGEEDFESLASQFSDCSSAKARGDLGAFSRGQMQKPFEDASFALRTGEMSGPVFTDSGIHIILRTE

SMILES | Kd
C[C@@H](OP(=O)(O)O)[C@H](NC(=O)CCCc1ccccc1)C(=O)N1CC=C[C@H]1C(N)=O | 28 µM
NC(=O)[C@@H]1CCCN1C(=O)CCNS(=O)(=O)C(F)(F)F | > 2000 µM
NC(=O)[C@@H]1CCCN1C(=O)CCP(=O)(O)O | > 2000 µM
NC(=O)[C@@H]1CCCN1C(=O)CC/N=c1\c(O)c(O)c1=O | > 2000 µM
NC(=O)[C@@H]1CCCN1C(=O)CCC(=O)O | > 2000 µM
C[C@@H](OP(=O)(O)O)[C@H](NC(=O)CCCCc1ccccc1)C(=O)N1CCC[C@H]1C(N)=O | 48 µM
NC(=O)[C@@H]1CCCN1C(=O)CCCC(=O)O | > 2000 µM
C[C@@H](OP(=O)(O)O)[C@H](NC(=O)CCCc1ccccc1)C(=O)N1CCC[C@H]1C(N)=O | 30 µM
CC(=O)N[C@H](C(=O)N1CCC[C@@H]1C(N)=O)[C@@H](C)OP(=O)(O)O | 100 µM
NC(=O)[C@@H]1CCCN1C(=O)[C@H](CCC/N=c1\c(O)c(O)c1=O)NC(=O)OCC1c2ccccc2-c2ccccc21 | 910 µM
NC(=O)[C@@H]1CCCN1C(=O)[C@H](CCCCNc1c(O)c(=O)c1=O)NC(=O)OCC1c2ccccc2-c2ccccc21 | 540 µM
C[C@@H](OP(=O)(O)O)[C@H](NC(=O)C(c1ccccc1)c1ccccc1)C(=O)N1CCC[C@H]1C(N)=O | 38 µM
CC(=O)N[C@H](C(=O)N1C[C@@H](F)C[C@H]1C(N)=O)[C@@H](C)OP(=O)(O)O | 420 µM
C[C@@H](OP(=O)(O)O)[C@H](NC(=O)CCC(C)(c1ccc(O)cc1)c1ccc(O)cc1)C(=O)N1CC=C[C@H]1C(N)=O | 5 µM
CC(=O)N[C@@H](CCC(=O)O)C(=O)N1CCC[C@H]1C(N)=O (Ac-Glu-Pro-NH2) | > 2000 µM
CC(=O)N[C@H](C(=O)N1CSC[C@H]1C(N)=O)[C@@H](C)OP(=O)(O)O (Ac-[pT]-[Thz]-NH2) | 400 µM
CC(=O)N[C@H](C(=O)N1CC=C[C@H]1C(N)=O)[C@@H](C)OP(=O)(O)O (Ac-[pT]-[ΔPro]-NH2) | 18 µM
C[C@@H](OP(=O)(O)O)[C@H](NC(=O)OCC1c2ccccc2-c2ccccc21)C(=O)N1CCC[C@H]1C(N)=O (Fmoc-[pT]-Pro-NH2) | 15 µM
C[C@@H](OP(=O)(O)O)[C@H](NC(=O)OCC1c2ccccc2-c2ccccc21)C(=O)N1CC=C[C@H]1C(N)=O (Fmoc-[pT]-[ΔPro]-NH2) | 66 µM
C[C@@H](OP(=O)(O)O)[C@H](NC(=O)CCc1ccccc1)C(=O)N1CCC[C@H]1C(N)=O (Hydrocinnamoyl-[pT]-Pro-NH2) | 32 µM
C[C@@H](OP(=O)(O)O)[C@H](NC(=O)Cc1ccccc1)C(=O)N1CCC[C@H]1C(N)=O (PhAc-[pT]-Pro-NH2) | 35 µM
CC(=O)N[C@H](C(=O)N1CCC1C(N)=O)C(C)OP(=O)(O)O (single isomer, unassigned) | 160 µM
CC(=O)N[C@H](C(=O)N1CC(F)CC1C(N)=O)[C@@H](C)OP(=O)(O)O (single isomer, unassigned) | 36 µM
CC(=O)N[C@H](C(=O)N1CC(O)CC1C(N)=O)[C@@H](C)OP(=O)(O)O (single isomer, unassigned) | 800 µM
CC(=O)N[C@H](C(=O)N1CCCCC1C(N)=O)C(C)OP(=O)(O)O (single isomer, unassigned) | 140 µM
